Results published in the EternaBench riboswitch data.

Test system: MS2 coat protein
Assay: apparent Kd, MS2 coat protein; higher = weaker binding; RNA-MaP array; FMN 200 µM where present
Procedure, shortened: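 Binding was read on Illumina sequencing-chip clusters where stalled E. coli RNA polymerase had transcribed each design. A titration of SNAP-549-labelled MS2 coat protein began at 0.7 or 1.5 nM and doubled to 3 µM, once without ligand and once with constant ligand, in 100 mM Tris-HCl pH 7.5, 80 mM KCl, 4 mM MgCl2, BSA, DTT, yeast tRNA and Tween-20. The apparent Kd is the median of filtered per-cluster binding-curve fits, based on green signal normalised to red-channel RNA signal and control-cluster median Fmax.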

[1] = designed as: OFF switch for flavin mononucleotide, no ligand
[2] = ligand present: flavin mononucleotide, designed as: OFF switch for flavin mononucleotide
[3] = designed as: ON switch for flavin mononucleotide, no ligand
[4] = ligand present: flavin mononucleotide, designed as: ON switch for flavin mononucleotide

Sequence	apparent Kd [1] [µM]	apparent Kd [2] [µM]	apparent Kd [3] [µM]	apparent Kd [4] [µM]
AUCCGGCGUGUAGGAUAUGGAAAAGAUUAGGAUCCAGAAGGACAUGAGGAUCACCCAUGUACAUGUAAACAGUCAUCACCGGAA	0.0341	0.0496	–	–
GCAGCUAUUAUUAUACAUGAGGAUCACCCAUGUUACAUGUGUAAGGAUAUUGAUGUUUAUAUAAUCAAGAAGGUACGAAGCUGC	–	–	0.0116	0.00715
GGAUAGGACAGAGGAUAUACGUGCUAGAGAUACUAGCAAAAUUUCCUCACAUGAGGAUCACCCAUGUAGAAGGCUGUCCUAUCG	0.046	0.954	–	–
CUUUAACACCAGAAGGACAUGAGGAUCACCCAUGUAGGAUAUGGGACUCCUAGUAGGCAUAUUGUGCUUCCGGUAGGACAAGGA	–	–	0.478	0.0622
AAAAGAUAAGCAGGAUAUCGAACAACUCAUGGGCUAUGCCAUCCGCACAUGAGGAUCACCCAUGUCGAGAAGGGCUAAGAGUAG	0.00982	0.0258	–	–
AUACCACGAGGAUAUCGUCUAUUCCACAUGAGGAUCACCCAUGUUAUCCAUGUUUCGUUUCGAGAAGGCGUGUUUU	0.0593	0.0415	–	–
UUAAUUAAUUAAUUGCAGAAUUACAUGAGGAUCACCCAUGUAUAGGAUAUCGUCAGGAAUACUGACGAGAAGGAUACAUACUGC	0.0179	0.0266	–	–
CCCGAGGAAGGAUAUACAUGAGGAUCACCCAUGUGCGUUGGGACUGGCGUAGUCUUCAGUAGAAGGUCCGCGCC	0.0185	0.0175	–	–
GUAGAGUAAGGAUAUGCAGAAUAGGAUAGAAUGGAUAGAAUGCAGAAGGUACAUGAGGAUCACCCAUGUAAUGU	0.0198	0.0216	–	–
GCAUGUAAGCAGAAGGGCAGACAUUUUGAUGCUGCAGGAUAUGCAGAAUCAUAUCCACAUGAUAACAUGAGGAUCACCCAUGUA	0.0199	0.0243	–	–
CGUUCAGAGAACGAUACGAAUAGACAUGAGGAUCACCCAUGUAGAAGGACAACGGAAUAAACGUUGUAGGAUAUACAUUUAGUG	0.0413	0.111	–	–
AGAAAGUCAGGAUAUCGAAGGUAGUGGAGAGGAGUGUGGUACGAGAAGGGACAUGAGGAUCACCCAUGUAGGAG	0.0341	0.0314	–	–
GGAAGACAAAGUCUUCCAUUACGAACAUGAGGAUCACCCAUGUAGGAUAUGCUUCUCAAAGAGAAGCAGAAGGACAUGUGUCUU	0.0266	0.134	–	–
UGUCGGAGCAGAGGAUAUUACAUGAGGAUCACCCAUGUAUCAACCAAUAGCUGGAAACAGCAAUGUAAGAAGGCUGCUCCGACA	0.00754	0.0198	–	–
CAAAGUUGGUAAGGAUAUCCCACAUUAUUCUGACCCGUGCAAGCUACAUGAGGAUCACCCAUGUGGGAGAAGGUGCGGUAAAGA	0.00616	0.00611	–	–
CCUCCACAUGAGGAUCACCCAUGUCAGGAUAUCGUGUGUGUUUUUUCGGUCUUUCGUGCGAGAAGGGACGUCUG	0.0516	0.0523	–	–
AGCUGUGGCCGAGGAUAUACAUCCUUUAUAAAACCGAAAUAUAAUCGGACAUGAGGAUCACCCAUGUAGAAGGCGGUCUCAGCA	0.0514	0.702	–	–
UUGGACGUCGUAGGAUAUGUAGGAUAUUCCUACAUGAGGAUCACCCAUGUUGACAUGGAAGAAGGACAGAAGGACGAGGUCCAU	–	–	0.241	0.00493
GUAGCUAUCGGAGGAUAUCCAUACCGGAAACGGACAUGAGGAUCACCCAUGUGGCGAAAGCCUUGGGAGAAGGCCGAUAGCUAC	–	–	0.00506	0.00336
GCGUUCUUGUAGAAGGUACUUUCAACAUCUUAUAAACGCUAGACACAUGAGGAUCACCCAUGUUGUAAGGAUAUACAUGAACGC	–	–	0.0113	0.0109
GGGUGACAUGAGGAUCACCCAUGUCAGGAUAUGAUACUAUGUACUUCGGUACAUAGUAUCAGAAGGGACAUAAA	0.104	0.0271	–	–
AAGAAGUGAGGAUAUAGUUGCACUAGCUAAUGCUAGUGCAACUAGAAGGCACAUGAGGAUCACCCAUGUAAAAG	0.0291	0.0419	–	–
AAAGUUGGUAGGCCCUUGGAACAUGAGGAUCACCCAUGUAAGGAGGAUAUGCCCGGUACCCGCUGGCAGAAGGCCUUAUAAGAA	0.0205	0.143	–	–
AGUCGGAGCAGAGGAUAUAUACAUGAGGAUCACCCAUGUAAAUGAAUGAGCUGGAAACAGCAAGUAUAGAAGGCUGCUCCGACA	0.0152	0.016	–	–
GGAAGAGUAGGAUAUACAUGAGGAUCACCCAUGUCCUGGAGAAGCAAUUCGAUAUCCUGUAGAAGGACUAAUCU	0.04	0.0361	–	–
AGCUACGUUUCGUAGCAGUGUCAUCGAGAAGGCCCUGACAUGAGGAUCACCCAUGUUGUUACAUGGGAGGAUAUCGAUGAUACA	–	–	0.0126	0.0049
AUGGGCUAAGGAUAUAGACGACGACACAUGAGGAUCACCCAUGUCAGUAAUGGGUCUUGGCUAGAAGGUAGAACCC	0.0445	0.0727	–	–
AGAAGGCUACAGAAGGGACACACACGGUGGGAGUCAGGAUAUGUAGUGAAAACGUUACAUGAGGAUCACCCAUGUAGACCUUCC	–	–	0.141	0.0184
